Test results as given in PubChem BioAssay.
Active and inactive are the calls of the source.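 The calls were made as follows, unless noted: active = visually confirmed hit in the image check and inhibition above 20%; inconclusive = visually confirmed hit but inhibition not above 20%; inactive = no visual hit in the image check.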

Key:
[1] = inhibitors of TNFa-induced NFkB p65 translocation, primary screen, imaging, HUVEC, MLSMR starter and 10KST1 sets (AID 438;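 active = inhibition above 20% together with a positive visual image hit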;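 also: compound added about 3h40 before a 20 min TNFalpha stimulation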;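 as to inhibition: signal is the nuclear over cytoplasmic p65 intensity ratio per well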); settings: HUVEC TNFa-induced p65 nuclear translocation; cell count: measured here: nuclei count (cytotoxicity indicator), at 2.08 µM; inhibition: at 2 µM, stronger effect = higher value, 0% TNFa-plus-vehicle, 100% no-TNFa wells
[2] = inhibitors of E-selectin induction by TNFa, primary screen, imaging, HUVEC, immunofluorescence, MLSMR starter and 10KST1 sets (AID 487); settings: HUVEC TNFalpha-induced E-selectin immunofluorescence imaging, at 2 µM; inhibition: stronger effect = higher value; nuclei count: measured here: cell number, toxicity;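 as to inhibition: signal is fraction of cell area covered by stained E-selectin grains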;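 as to nuclei count: 100% = median nuclei count of all wells on the same plate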
[3] = DUSP6 inhibitors restoring Erk phosphorylation by chemical complementation, primary imaging in DUSP6-transfected HeLa (AID 609;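 active = compounds giving at least 50% inhibition in the cell-based MKP-3 phosphatase rescue imaging test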;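 as to inhibition: phospho-Erk level distribution per well compared with pooled transfected vehicle control wells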); settings: HeLa MKP-3 transfected, phospho-Erk imaging KS statistic, at 10 µM, cells stimulated with TPA for 15 min
[4] = biological target: Dual specificity protein phosphatase 6 (Homo sapiens) (UniProt Q16828); assay: as above; settings: HeLa MKP-3 transfected, phospho-Erk imaging KS statistic; at 10 µM; stronger effect = higher value; cells stimulated with TPA for 15 min
[5] = biological target: Voltage-gated potassium channel subunit beta-2 (Rattus norvegicus) (UniProt P62483); assay: KvBeta enzyme negative modulators, primary screen, biochemical, NADPH fluorescence (AID 622;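 active = fluorescence slope higher than the sample average by over 3 SD, cut at about -0.22 in these data, passing the limit was not always enough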;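 also: slope of raw intensity against log time taken from 70 to 1610 s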); settings: recombinant KvBeta, 4-cyanobenzaldehyde reduction, at 10 µM, stronger effect = higher value
[6] = biological target: Voltage-gated potassium channel subunit beta-2 (Rattus norvegicus) (UniProt P62483); assay: KvBeta positive modulators, primary screen, biochemical, NADPH fluorescence (AID 623;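 active = NADPH fluorescence slope more negative than the mean of all samples by about 3 SD, 99.7% confidence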;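 also: fluorescence intensity change per second fitted from 20 to 320 s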); settings: Recombinant KvBeta, NADPH fluorescence decrease slope, 10 min; at 10 µM; stronger effect = lower value
[7] = biological target: Muscarinic acetylcholine receptor M4 (Homo sapiens) (UniProt P08173); assay: compounds altering M4/GIRK thallium flux, either direction, primary screen, M4 allosteric agonist project, cell-based, HEK293 M4/GIRK, BTC-AM (AID 625;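 active = fluorescence slope after compound addition differing from the mean of all tested samples at 99.7% confidence, mostly higher but some lower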;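 also: thallium influx through GIRK channels coupled to M4 in HEK293 cells with BTC-AM dye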); settings: at 10 µM, actives lie on both sides
Procedure, shortened: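 Material: M4/GIRK1/GIRK2 stable HEK293 cell line. Medium: pH 7.3 thallium assay buffer. Dosing: single compound concentration, 10 µM final. Schedule: 1 h dye loading, 2 min kinetic read. Measured by: kinetic fluorescence with BTC-AM dye. Read-out: post-addition slope, 15–24 s, of baseline-normalized fluorescence. Benchmarks: carbachol and DMSO controls.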

[8] = inhibitors of larval lipid processing in zebrafish, primary screen, whole organism, PED6 fluorescence, gall bladder and intestine (AID 686;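 active = a full or partial loss of lipid-probe fluorescence in the fish gall bladder, intestine or both, judged by eye; inactive = no fluorescence loss, or compound toxic to the fish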;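 also: larvae 5 to 7 days old with five fish per well; signal comes from phospholipase A2 cleavage of quenched PED6 carried via bile; overnight exposure to compound and PED6 before scoring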); settings: Zebrafish larvae PED6 lipid processing, fluorescence scoring; screened at 20 µM (by protocol)
Procedure, shortened: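 System: live zebrafish larvae aged 5-7 days, whole organism; measure: graded gall bladder and intestinal fluorescence inhibition per well; incubation: overnight exposure; reagent: ingested quenched lipid PED6 at 100 nM; signal: By-eye fluorescence microscopy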

[9] = inhibitors of Chlamydomonas gravitaxis, primary screen, whole organism, Chlamydomonas reinhardtii, WT vs cilia-less mutant, absorbance, 96-well (AID 463189;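 active = inhibition at or above 50% relative to wild type and mutant plate controls; inactive = inhibition below 50%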;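 also: 0% = wild type cc124 cells in DMSO and 100% = ciliumless bld1 mutant cells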); settings: OD600 absorbance, 2 days, at 10 µM, stronger effect = higher value
[10] = measured here: cell density z-score
[11] = measured here: nuclear c-Myc green intensity z-score
[12] = measured here: nuclear pErk red intensity z-score, stronger effect = higher value

Sequence of Dual specificity protein phosphatase 6 (Homo sapiens) (Q16828 whole entry, looked up): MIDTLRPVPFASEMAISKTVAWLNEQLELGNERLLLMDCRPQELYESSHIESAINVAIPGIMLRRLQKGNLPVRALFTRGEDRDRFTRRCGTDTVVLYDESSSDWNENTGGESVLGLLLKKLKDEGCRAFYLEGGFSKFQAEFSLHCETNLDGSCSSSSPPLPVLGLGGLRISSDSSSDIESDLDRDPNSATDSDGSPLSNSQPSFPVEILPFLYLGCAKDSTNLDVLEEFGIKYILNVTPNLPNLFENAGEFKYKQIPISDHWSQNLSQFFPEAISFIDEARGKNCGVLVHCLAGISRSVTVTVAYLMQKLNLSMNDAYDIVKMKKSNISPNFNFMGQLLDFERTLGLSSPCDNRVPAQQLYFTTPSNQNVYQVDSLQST
Sequence of Muscarinic acetylcholine receptor M4 (Homo sapiens) (P08173 whole entry, looked up): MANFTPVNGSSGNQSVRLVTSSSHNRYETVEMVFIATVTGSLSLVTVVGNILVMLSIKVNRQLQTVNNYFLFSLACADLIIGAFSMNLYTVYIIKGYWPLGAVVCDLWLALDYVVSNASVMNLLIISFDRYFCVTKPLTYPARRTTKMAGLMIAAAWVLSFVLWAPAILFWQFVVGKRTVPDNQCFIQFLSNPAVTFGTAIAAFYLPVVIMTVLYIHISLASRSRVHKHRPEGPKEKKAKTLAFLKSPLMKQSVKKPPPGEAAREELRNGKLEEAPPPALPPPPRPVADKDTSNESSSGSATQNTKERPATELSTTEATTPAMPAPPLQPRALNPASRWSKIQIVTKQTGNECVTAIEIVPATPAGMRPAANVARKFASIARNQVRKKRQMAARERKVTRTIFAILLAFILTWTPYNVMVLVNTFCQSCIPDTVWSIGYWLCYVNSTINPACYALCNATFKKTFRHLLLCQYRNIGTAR
Sequence of Voltage-gated potassium channel subunit beta-2 (Rattus norvegicus) (P62483 whole entry, looked up): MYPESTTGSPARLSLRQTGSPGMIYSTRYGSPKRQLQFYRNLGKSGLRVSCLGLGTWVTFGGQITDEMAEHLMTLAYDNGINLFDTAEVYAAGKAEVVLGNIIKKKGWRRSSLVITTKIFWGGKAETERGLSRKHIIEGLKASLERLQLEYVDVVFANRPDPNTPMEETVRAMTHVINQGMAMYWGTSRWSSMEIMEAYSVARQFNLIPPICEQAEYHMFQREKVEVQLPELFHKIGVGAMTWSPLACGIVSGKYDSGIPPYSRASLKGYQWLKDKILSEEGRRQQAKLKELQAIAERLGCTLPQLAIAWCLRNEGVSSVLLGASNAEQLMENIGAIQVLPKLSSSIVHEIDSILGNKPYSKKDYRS

Structure (SMILES) | cell count [1] | inhibition [1] | inhibition [2] | nuclei count [2] [%] | z-score [3, 10] | z-score [3, 11] | z-score [3, 12] | inhibition [4] | fluorescence slope [5] | NADPH fluorescence slope [6] | fluorescence slope [7] | outcome [8] | inhibition [9]
CCOc1ccc(N=C(NC#N)SCC(=O)NC2CC2)cc1 | 613 | -1.5% (inactive) | -40.6% (inactive) | 161 | 0.193 | 0.708 | 0.295 | -2.29% (inactive) | -0.491 (inactive) | -4.8e-05 (inactive) | 0.00628 (inactive) | inactive | -3.68% (inactive)
Cc1nc2c(o1)CCc1ccccc1C2N1CCN(C)CC1 (configuration not stated) | 557 | 1.3% (inactive) | -37.3% (inactive) | 103 | 0.777 | -1.51 | 1.56 | 17.8% (inactive) | -0.412 (inactive) | -3.4e-05 (inactive) | 0.00552 (inactive) | inactive | 29.5% (inactive)
CC(C)c1[nH]c(=O)c(C#N)c2c1CSC(C)(C)C2 | 507 | -14% (inactive) | 4% (inactive) | 89.3 | 0.147 | 0.162 | -0.0562 | 5.35% (inactive) | -0.428 (inactive) | 3.3e-05 (inactive) | 0.0036 (inactive) | inactive | 14% (inactive)
COCCNc1nc2c(c(=O)n(C)c(=O)n2C)n1Cc1cccc(C(F)(F)F)c1 | 698 | 3% (inactive) | -94.2% (inactive) | 95.8 | 0.711 | -1.37 | -0.346 | 7.93% (inactive) | -0.559 (inactive) | -8e-05 (inactive) | 0.00743 (inactive) | inactive | 36.2% (inactive)
N#Cc1nc(-c2cccs2)oc1NCc1ccccc1Cl | 657 | 3.4% (inactive) | -84% (inactive) | 107 | -2.24 | 1.03 | 1.6 | 1.63% (inactive) | -0.513 (inactive) | -3.2e-05 (inactive) | 0.00761 (inactive) | inactive | -1.01% (inactive)
O=C(COc1ccc(F)cc1)OCCN1CCOCC1 | 565 | -8.9% (inactive) | -82.4% (inactive) | 135 | -1.31 | 0.0144 | 2.07 | -10.6% (inactive) | -0.449 (inactive) | -0.000116 (inactive) | 0.00404 (inactive) | inactive | -2.61% (inactive)
CCC(=O)Nc1ccc(-c2nnc(-c3ccccc3)o2)cc1 | 647 | 1.6% (inactive) | 18.6% (inactive) | 89.6 | 1.36 | -0.514 | 1.06 | 1.63% (inactive) | -0.444 (inactive) | -8.1e-05 (inactive) | 0.00653 (inactive) | inactive | 30.3% (inactive)
c1ccc(-n2ncc3c(N4CCCC4)ncnc32)cc1 | 589 | -7% (inactive) | 12.6% (inactive) | 188 | 0.427 | 1.25 | -0.224 | 7.42% (inactive) | -0.378 (inactive) | -3.1e-05 (inactive) | 0.00634 (inactive) | inactive | 15.7% (inactive)
Cc1sc(-n2c(C)ccc2C)c(C#N)c1C | 411 | -2% (inactive) | -11.7% (inactive) | 144 | -1.09 | -0.0847 | 1.07 | 7.73% (inactive) | -0.505 (inactive) | -9.6e-05 (inactive) | 0.00469 (inactive) | inactive | -3.1% (inactive)
Cc1cccc(C)c1OCC(=O)Nc1cccc(-c2nnc(-c3ccccc3)o2)c1 | 634 | -2.9% (inactive) | 27.8% (inactive) | 82.9 | -2.16 | 1.5 | 0.715 | -9.53% (inactive) | -0.492 (inactive) | -4.2e-05 (inactive) | 0.00887 (inactive) | inactive | -17.1% (inactive)
N#Cc1nc(COc2ccccc2)oc1N1CCCC1 | 463 | -4.6% (inactive) | -281% (inactive) | 164 | -0.447 | 1.68 | 0.969 | 4.37% (inactive) | -0.42 (inactive) | -4.6e-05 (inactive) | 0.00421 (inactive) | inactive | -0.28% (inactive)
C=CCn1c(SCC(=O)c2ccc(NS(=O)(=O)c3ccccc3)cc2)nnc1-c1cccs1 | 682 | 3.2% (inactive) | -98.4% (inactive) | 156 | -0.412 | -0.46 | 0.993 | -13.3% (inactive) | -0.473 (inactive) | -4.5e-05 (inactive) | 0.00636 (inactive) | inactive | -10.7% (inactive)
CC(=O)Oc1ccc2c(C)cc(=O)[nH]c2c1 | 666 | -2% (inactive) | -13% (inactive) | 99.4 | -0.72 | 0.616 | 0.878 | 5.95% (inactive) | -0.502 (inactive) | -0.000195 (active) | 0.00681 (inactive) | inactive | 22.8% (inactive)
CC1(C)Cc2c(C#N)c(N3CCN(C(=O)c4ccco4)CC3)nc(Cc3ccccc3)c2CO1 | 541 | -6.6% (inactive) | 2.1% (inactive) | 97.1 | 1.26 | -0.345 | -0.81 | 12.8% (inactive) | -0.499 (inactive) | 4.3e-05 (inactive) | 0.00414 (inactive) | inactive | 16.1% (inactive)
